Assay results: ChEMBL document CHEMBL2407028, “Discovery of novel oxazolidinedione derivatives as potent and selective mineralocorticoid receptor antagonists” (Bioorg Med Chem Lett, 2013)

How the values were obtained:
Rattus norvegicus = experiment: Volume of distribution at steady state in rat at 1 mg/kg, iv and 1 mg/lg, po; type: ADME, organism-based; set-up: dose 1 mg/kg, route oral; settings: in vivo
Method in brief: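 Rats dosed at 1 mg/kg iv (n = 2) or 1 mg/kg po (n = 3), formulated at 1 mg/mL in PEG 200:water (70:30). Blood concentrations measured by LC/MS/MS after protein precipitation with acetonitrile.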

[1] = molecular target: T1, Mineralocorticoid receptor (Homo sapiens, UniProt P08235); experiment: Antagonist activity at human mineralocorticoid receptor assessed as inhibition of binding to coactivator peptide by NH Pro assay
T1 sequence (P08235 whole entry): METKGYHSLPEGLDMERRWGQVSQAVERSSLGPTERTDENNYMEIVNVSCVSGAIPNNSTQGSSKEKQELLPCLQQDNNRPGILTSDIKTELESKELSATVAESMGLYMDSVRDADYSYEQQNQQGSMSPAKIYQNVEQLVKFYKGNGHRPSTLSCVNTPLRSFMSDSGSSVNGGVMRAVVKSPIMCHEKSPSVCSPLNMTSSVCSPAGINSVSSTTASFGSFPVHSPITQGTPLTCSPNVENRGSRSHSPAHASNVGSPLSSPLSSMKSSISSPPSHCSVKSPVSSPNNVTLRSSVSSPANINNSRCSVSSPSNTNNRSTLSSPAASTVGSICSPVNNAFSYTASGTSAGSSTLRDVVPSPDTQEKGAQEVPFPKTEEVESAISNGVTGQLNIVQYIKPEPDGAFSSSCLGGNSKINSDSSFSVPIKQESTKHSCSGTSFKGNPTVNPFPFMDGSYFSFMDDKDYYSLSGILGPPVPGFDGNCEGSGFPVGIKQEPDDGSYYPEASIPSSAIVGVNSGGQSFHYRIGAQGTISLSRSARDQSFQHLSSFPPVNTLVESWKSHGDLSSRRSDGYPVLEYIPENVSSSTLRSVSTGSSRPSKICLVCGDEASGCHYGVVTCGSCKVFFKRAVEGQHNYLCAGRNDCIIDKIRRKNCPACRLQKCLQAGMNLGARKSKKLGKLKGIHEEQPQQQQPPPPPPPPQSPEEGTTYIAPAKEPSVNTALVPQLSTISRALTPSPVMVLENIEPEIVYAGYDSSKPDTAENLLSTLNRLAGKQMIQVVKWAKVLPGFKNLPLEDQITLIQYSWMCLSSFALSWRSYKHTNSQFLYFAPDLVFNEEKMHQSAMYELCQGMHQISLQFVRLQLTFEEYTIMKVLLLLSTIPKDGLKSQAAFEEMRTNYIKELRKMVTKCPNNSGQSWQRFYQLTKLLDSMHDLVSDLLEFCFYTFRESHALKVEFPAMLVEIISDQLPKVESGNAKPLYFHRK

Estrogen receptor = molecular target: T2, Estrogen receptor (Homo sapiens, UniProt P03372); experiment: Agonist activity at estrogen receptor alpha (unknown origin) by NH Pro assay
T2 sequence (P03372 whole entry): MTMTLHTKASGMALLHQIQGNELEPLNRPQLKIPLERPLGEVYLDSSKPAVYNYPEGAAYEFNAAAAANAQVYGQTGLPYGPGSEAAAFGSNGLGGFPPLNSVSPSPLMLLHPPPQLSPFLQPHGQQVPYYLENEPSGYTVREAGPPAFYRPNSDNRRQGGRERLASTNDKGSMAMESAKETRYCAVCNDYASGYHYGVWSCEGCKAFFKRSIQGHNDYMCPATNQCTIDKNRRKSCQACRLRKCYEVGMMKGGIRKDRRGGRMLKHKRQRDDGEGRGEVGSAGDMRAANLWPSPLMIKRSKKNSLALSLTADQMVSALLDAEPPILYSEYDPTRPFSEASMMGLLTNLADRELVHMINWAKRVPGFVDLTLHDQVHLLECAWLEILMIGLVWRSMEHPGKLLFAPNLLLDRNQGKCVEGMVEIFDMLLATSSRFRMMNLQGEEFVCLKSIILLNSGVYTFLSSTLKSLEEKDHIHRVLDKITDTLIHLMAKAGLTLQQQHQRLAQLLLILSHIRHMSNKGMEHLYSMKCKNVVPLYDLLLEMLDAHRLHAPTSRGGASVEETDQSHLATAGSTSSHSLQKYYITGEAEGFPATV

Progesterone receptor = molecular target: T3, Progesterone receptor (Homo sapiens, UniProt P06401); experiment: Agonist activity at progesterone receptor beta (unknown origin) by NH Pro assay
T3 sequence (P06401 whole entry): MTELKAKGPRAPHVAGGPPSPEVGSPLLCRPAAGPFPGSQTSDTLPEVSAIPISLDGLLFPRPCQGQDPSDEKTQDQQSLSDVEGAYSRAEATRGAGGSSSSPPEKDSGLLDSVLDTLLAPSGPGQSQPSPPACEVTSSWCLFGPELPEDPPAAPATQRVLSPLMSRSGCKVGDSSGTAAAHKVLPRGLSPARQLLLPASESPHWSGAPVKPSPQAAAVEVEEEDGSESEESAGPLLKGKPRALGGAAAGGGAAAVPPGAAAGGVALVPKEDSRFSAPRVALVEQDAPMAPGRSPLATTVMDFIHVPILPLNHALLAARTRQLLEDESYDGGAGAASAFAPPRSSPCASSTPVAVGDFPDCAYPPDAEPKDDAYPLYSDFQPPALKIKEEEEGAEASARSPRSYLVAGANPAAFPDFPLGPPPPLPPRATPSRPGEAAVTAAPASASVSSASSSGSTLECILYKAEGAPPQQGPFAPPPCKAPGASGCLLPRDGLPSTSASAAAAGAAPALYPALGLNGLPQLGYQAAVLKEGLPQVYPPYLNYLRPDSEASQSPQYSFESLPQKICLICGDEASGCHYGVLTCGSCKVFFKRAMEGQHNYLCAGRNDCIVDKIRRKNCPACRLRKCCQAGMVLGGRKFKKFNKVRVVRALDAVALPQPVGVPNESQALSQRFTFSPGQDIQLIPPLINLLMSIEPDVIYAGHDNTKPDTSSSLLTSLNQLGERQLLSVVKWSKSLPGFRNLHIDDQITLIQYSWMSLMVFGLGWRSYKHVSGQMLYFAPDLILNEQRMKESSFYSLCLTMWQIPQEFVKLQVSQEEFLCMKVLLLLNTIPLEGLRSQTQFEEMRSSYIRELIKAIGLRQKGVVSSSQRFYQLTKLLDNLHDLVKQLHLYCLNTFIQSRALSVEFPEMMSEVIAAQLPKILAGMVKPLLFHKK

Row | Vdss (Rattus norvegicus) [L/kg] | IC50 [1] [µM] | EC50 (Estrogen receptor) [µM] | EC50 (Progesterone receptor) [µM] | Compound
1 | 4.7 | 0.033 | > 20 | > 20 | COc1cc(CNC(=O)[C@@]2(Cc3ccccc3)OC(=O)N([C@@H]3CCc4ccccc43)C2=O)cc(OC)c1
2 | 7.9 | 0.18 | > 20 | > 20 | C[C@H](c1ccc(F)cc1)N1C(=O)O[C@](Cc2ccc(F)cc2)(C(=O)NCc2ccc(Cl)c(Cl)c2)C1=O
